Results as given in ChEMBL document CHEMBL1123632, “Cardiotonic agents. 7. Inhibition of separated forms of cyclic nucleotide phosphodiesterase from guinea pig cardiac muscle by 4,5-dihydro-6-[4-(1H-imidazol-1-yl)phenyl]-3(2H)-pyridazinones and related compounds. Structure-activity relationships and correlation with in vivo positive inotropic …” (J Med Chem, 1987).
Where “and” joins values, the source holds several entries; their conditions need not be identical. Equal values may be shown once.

Legend:
[1] = molecular target: T1, cGMP-dependent 3',5'-cyclic phosphodiesterase (Homo sapiens, UniProt O00408); test: Inhibition of cGMP PDE II enzyme in guinea pig at 1E-5M concentration; settings: Cavia porcellus; target entry is the homologue from another species
T1 sequence (O00408 whole entry): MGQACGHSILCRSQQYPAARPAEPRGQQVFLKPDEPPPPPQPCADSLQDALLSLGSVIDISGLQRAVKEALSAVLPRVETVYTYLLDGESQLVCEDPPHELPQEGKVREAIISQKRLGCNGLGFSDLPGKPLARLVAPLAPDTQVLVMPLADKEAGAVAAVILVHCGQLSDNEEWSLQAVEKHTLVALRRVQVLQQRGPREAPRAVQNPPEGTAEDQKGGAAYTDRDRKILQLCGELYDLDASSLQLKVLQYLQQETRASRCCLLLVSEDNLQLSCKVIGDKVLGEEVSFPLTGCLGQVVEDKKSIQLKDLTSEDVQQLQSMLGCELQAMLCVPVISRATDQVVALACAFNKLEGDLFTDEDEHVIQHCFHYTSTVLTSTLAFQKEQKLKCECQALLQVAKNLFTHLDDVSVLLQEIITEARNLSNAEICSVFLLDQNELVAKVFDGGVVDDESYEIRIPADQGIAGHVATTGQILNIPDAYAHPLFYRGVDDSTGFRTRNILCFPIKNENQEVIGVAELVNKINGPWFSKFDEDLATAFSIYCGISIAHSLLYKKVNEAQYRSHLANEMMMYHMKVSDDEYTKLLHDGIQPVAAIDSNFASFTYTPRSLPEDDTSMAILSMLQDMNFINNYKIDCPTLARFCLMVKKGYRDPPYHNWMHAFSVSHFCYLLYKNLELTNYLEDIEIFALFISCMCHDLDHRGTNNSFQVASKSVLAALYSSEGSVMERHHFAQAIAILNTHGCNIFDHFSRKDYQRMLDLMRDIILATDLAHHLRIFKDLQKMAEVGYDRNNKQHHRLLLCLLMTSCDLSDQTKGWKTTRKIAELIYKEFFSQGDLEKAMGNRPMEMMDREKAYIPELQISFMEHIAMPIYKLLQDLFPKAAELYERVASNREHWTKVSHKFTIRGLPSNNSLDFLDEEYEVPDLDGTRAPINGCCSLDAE

Phosphodiesterase 1 [2] = molecular target: T2, Phosphodiesterase 1 (Homo sapiens, UniProt P54750+Q01064+Q14123); test: Inhibition of cAMP PDE I enzyme in guinea pig at 1E-4M concentration.; assay type: protein assay; settings: Cavia porcellus; target entry is the homologue from another species
[3] = molecular target: T1, cGMP-dependent 3',5'-cyclic phosphodiesterase; test: Inhibition of PDE II enzyme in guinea pig; parameters: species or system Cavia porcellus; settings: target entry is the homologue from another species
[4] = molecular target: T1, cGMP-dependent 3',5'-cyclic phosphodiesterase; test: Inhibitory concentration against cGMP PDE II enzyme in guinea pig; parameters: species or system Cavia porcellus; settings: target entry is the homologue from another species
Canis familiaris = species on record: Canis familiaris; test: Effective dose required to increase myocardial contractility in dog.; assay type: functional; settings: Canis lupus familiaris, Myocardium
Summary of the method: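 Anesthetized mongrel dogs (either sex): pentobarbital 35 mg/kg iv, then 5 mg kg⁻¹ h⁻¹ infusion. After 30-min control, compound in saline or dilute HCl/NaOH diluted with saline given iv over 1 min, cumulative half-log doses (typically four to six), 10–30 min apart.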

PDE I (Cavia porcellus) [5] = test: Inhibitory concentration against cAMP PDE I enzyme in guinea pig
Phosphodiesterase 3 [6] = molecular target: T3, Phosphodiesterase 3 (Homo sapiens, UniProt Q14432+Q13370); test: Inhibition of cAMP PDE III enzyme in guinea pig at 1E-5M concentration; assay type: protein assay; settings: Cavia porcellus; target entry is the homologue from another species
[7] = molecular target: T1, cGMP-dependent 3',5'-cyclic phosphodiesterase; test: Inhibition of cAMP PDE II enzyme in guinea pig at 1E-5M concentration; settings: Cavia porcellus; target entry is the homologue from another species
Phosphodiesterase 1 [8] = molecular target: T2, Phosphodiesterase 1; test: Inhibition of cGMP PDE I enzyme in guinea pig at 1E-5M concentration; assay type: protein assay; settings: Cavia porcellus; target entry is the homologue from another species
[9] = molecular target: T1, cGMP-dependent 3',5'-cyclic phosphodiesterase; test: Inhibition of cGMP PDE II enzyme in guinea pig at 1E-4M concentration; settings: Cavia porcellus; target entry is the homologue from another species
[10] = Ratio of IC50 values for PDE III and PDE I.
PDE I (Cavia porcellus) [11] = test: Inhibitory concentration against cGMP PDE I enzyme in guinea pig
Phosphodiesterase 3 [12] = molecular target: T3, Phosphodiesterase 3; test: Inhibition of cAMP PDE III enzyme in guinea pig at 1E-4M concentration.; assay type: protein assay; settings: Cavia porcellus; target entry is the homologue from another species
Phosphodiesterase 1 [13] = molecular target: T2, Phosphodiesterase 1; test: Inhibition of cGMP PDE I enzyme in guinea pig at 1E-4M concentration; assay type: protein assay; settings: Cavia porcellus; target entry is the homologue from another species
Phosphodiesterase 1 [14] = molecular target: T2, Phosphodiesterase 1; test: Inhibition of cAMP PDE I enzyme in guinea pig at 1E-5M concentration; assay type: protein assay; settings: Cavia porcellus; target entry is the homologue from another species
PDE II (Cavia porcellus) = test: Inhibition of cAMP PDE II enzyme in guinea pig at 1E-4M concentration.
Phosphodiesterase 3 [15] = molecular target: T3, Phosphodiesterase 3; test: Inhibitory concentration against cAMP PDE III enzyme in guinea pig; assay type: protein assay, Cavia porcellus; settings: target entry is the homologue from another species
[16] = Ratio of IC50 values for PDE III and PDE II.
[17] = molecular target: T1, cGMP-dependent 3',5'-cyclic phosphodiesterase; test: Inhibition of cGMP PDE II enzyme in guinea pig at 1E-4M; settings: Cavia porcellus; target entry is the homologue from another species
Phosphodiesterase 1 [18] = molecular target: T2, Phosphodiesterase 1; test: Inhibitory concentration against cGMP PDE I enzyme in guinea pig; assay type: protein assay, Cavia porcellus; settings: target entry is the homologue from another species
Phosphodiesterase 1 [19] = molecular target: T2, Phosphodiesterase 1; test: Inhibitory concentration against cAMP PDE I enzyme in guinea pig; assay type: protein assay, Cavia porcellus; settings: target entry is the homologue from another species
[20] = molecular target: T1, cGMP-dependent 3',5'-cyclic phosphodiesterase; test: Inhibition of cAMP PDE II enzyme in guinea pig at 1E-4M; settings: Cavia porcellus; target entry is the homologue from another species
Phosphodiesterase 1 [21] = molecular target: T2, Phosphodiesterase 1; test: Inhibition of cGMP PDE I enzyme in guinea pig at 1E-4M; assay type: protein assay; settings: Cavia porcellus; target entry is the homologue from another species
Phosphodiesterase 3 [22] = molecular target: T3, Phosphodiesterase 3; test: Inhibition of cAMP PDE III enzyme in guinea pig at 1E-4M; assay type: protein assay; settings: Cavia porcellus; target entry is the homologue from another species
Phosphodiesterase 1 [23] = molecular target: T2, Phosphodiesterase 1; test: Inhibition of cAMP PDE I enzyme in guinea pig at 1E-4M; assay type: protein assay; settings: Cavia porcellus; target entry is the homologue from another species
[24] = molecular target: T1, cGMP-dependent 3',5'-cyclic phosphodiesterase; test: Inhibitory concentration against cAMP PDE II enzyme in guinea pig; parameters: species or system Cavia porcellus; settings: target entry is the homologue from another species
[25] = molecular target: T1, cGMP-dependent 3',5'-cyclic phosphodiesterase; test: Inhibition of cGMP PDE II enzyme in guinea pig at 10e-4 M; settings: Cavia porcellus, target entry is the homologue from another species

Compound | inhibition [1] [%] | inhibition (Phosphodiesterase 1 [2]) [%] | ED50 (Canis familiaris) [mg/kg] | inhibition (Phosphodiesterase 3 [6]) [%] | inhibition [7] [%] | inhibition (Phosphodiesterase 1 [8]) [%] | inhibition (Phosphodiesterase 3 [12]) [%] | inhibition (Phosphodiesterase 1 [13]) [%] | inhibition (Phosphodiesterase 1 [14]) [%] | inhibition (PDE II (Cavia porcellus)) [%] | IC50 (Phosphodiesterase 3 [15]) [µM] | inhibition [17] [%] | IC50 (Phosphodiesterase 1 [18]) [µM] | IC50 (Phosphodiesterase 1 [19]) [µM] | inhibition [20] [%] | other results
Nc1cc(-c2ccc(-n3ccnc3)cc2)nnc1O | 10 | 20 | 0.3 | 41 | 13 | 7 | 64 | 28 | 6 | 44 | 22 | – | – | – | – | IC50 [3]: 110 µM; IC50 [4]: 88 µM; IC50 (PDE I (Cavia porcellus) [5]): > 500 µM; inhibition [9]: 51%; Ratio [10]: < 44; IC50 (PDE I (Cavia porcellus) [11]): > 500 µM; Ratio [16]: 200
O=C1CCC(c2ccc(-n3cncn3)cc2)=NN1 | 7 | – | – | 33 | 6 | 6 | 51 | – | 7 | 20 | – | 24 | – | – | – | –
Oc1ccc(-c2ccc(-n3ccnc3)cc2)nn1 | 11 | 17 | 0.11 | 56 | – | 6 | 80 | 15 | 4 | – | 7.2 | – | 580 | 660 | – | inhibition [9]: 27%
CC1CC(c2ccc(-n3ccnc3)cc2)=NNC1=O (centres undefined) | 7 | – | 1 | 25 | 15 | 2 | – | – | 0 | – | 43 | 26 | > 1000 | > 1000 | 27 | inhibition (Phosphodiesterase 1 [21]): 8%; inhibition (Phosphodiesterase 3 [22]): 63%; inhibition (Phosphodiesterase 1 [23]): 8%
O=C1CCC(c2ccc(-n3ccnc3)cc2)=NN1 [IMAZODAN] | 7 | 8 | 0.045 | 57 | 4 | 3 | 76 | 10 | 3 | – | – | 20 | – | – | 17 | –
Cc1nccn1-c1ccc(C2=NNC(=O)CC2)cc1 | 4 | 16 | 0.3 | 57 | 8 | 0 | 64 | 18 | 1 | 19 | 2.3 | – | – | – | – | IC50 [4]: 380 µM; IC50 (PDE I (Cavia porcellus) [5]): 790 µM; IC50 [24]: 420 µM; Ratio [10]: 2.9; IC50 (PDE I (Cavia porcellus) [11]): 530 µM; inhibition [25]: 22%; Ratio [16]: 5.4
CC1CC(O)=NN=C1c1ccc(-n2ccnc2)cc1 (centres undefined) [CI-930] | 7 | – | 0.013 | 69 | 5 | 9 | – | – | 3 | – | – | 23 | – | – | 18 | inhibition (Phosphodiesterase 1 [21]): 12%; inhibition (Phosphodiesterase 1 [23]): 9%
Nc1cc(-c2ccncc2)c[nH]c1=O [INAMRINONE] | – | – | – | – | – | – | – | – | – | – | – | – | > 1000 | > 1000 | – | IC50 [24]: 720 µM and 580 µM
